Values after ≈ are worked out from the molar mass of the structure shown. Active and inactive are the calls of the source. The calls are words filed in the database; no cut-off is given here.
What was measured:
[1] = system: Mycolicibacterium smegmatis; experiment: Antimicrobial activity against Mycobacterium smegmatis DSM 43524 by serial dilution assay; type: functional
[2] = system: Micrococcus luteus; experiment: Antimicrobial activity against Micrococcus luteus DSM 1790 by serial dilution assay; type: functional
[3] = system: Staphylococcus aureus; experiment: Antimicrobial activity against Staphylococcus aureus DSM 346 by serial dilution assay; type: functional
[4] = system: KB 3-1; experiment: Cytotoxicity in human KB 3.1 cells; type: functional, cell-based
Procedure, shortened: (§1)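 In vitro cytotoxicity against mouse fibroblast L929 and HeLa-derived KB-3.1 cells; serial dilutions from a starting concentration of 37 μg/mL; IC50 determined.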

[5] = system: Bacillus subtilis; experiment: Antimicrobial activity against Bacillus subtilis DSM 10 by serial dilution assay; type: functional
[6] = system: Mucor hiemalis; experiment: Antimicrobial activity against Mucor hiemalis DSM 2656 by serial dilution assay; type: functional
Procedure, shortened: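 Serial dilution MIC assay in 96-well plates using YM medium for the filamentous fungus; starting concentration 300 μg/mL.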

[7] = system: L929; experiment: Cytotoxicity in mouse L929 cells; type: functional, cell-based; procedure, shortened: as §1
[8] = Homo sapiens, KB 3-1, read-out: IC50
[9] = Mus musculus, L929, read-out: IC50

In the case of `C=C([C@H]1CC=C(C)CC1)[C@H](O)[C@@H](O)/C=C(\C)C(=O)O`, the MIC [1] is reported as “inactive”, the MIC [2] is reported as “inactive” and the MIC [3] is reported as 100 µg/mL (≈ 375 µM). For the same compound, the IC50 [4, 8] was 173 µM, the MIC [5] was “inactive” and the MIC [6] was 100 µg/mL (≈ 375 µM).
Compound `O=C(O)c1cn(C2CC2)c2cc(N3CCNCC3)c(F)cc2c1=O` [CIPROFLOXACIN] has an MIC [5] of 3.1 µg/mL (≈ 9.36 µM).
With NYSTATIN the MIC [6] was 16.7 µg/mL.
In the case of `CC1=CC[C@H]([C@@](C)(O)[C@@H](O)C/C=C(\C)C(=O)O)CC1`, the MIC [1] is reported as “inactive”, the MIC [2] is reported as “inactive” and the MIC [3] is reported as “inactive”. The MIC [5] was “inactive” and the MIC [6] was 50 µg/mL (≈ 186 µM).
In the case of `CN(C)[C@@H]1C(O)=C(C(N)=O)C(=O)[C@@]2(O)C(O)=C3C(=O)c4c(O)cccc4[C@@](C)(O)[C@H]3[C@H](O)[C@@H]12` [OXYTETRACYCLINE], the MIC [2] is reported as 0.4 µg/mL (≈ 0.869 µM) and the MIC [3] is reported as 0.4 µg/mL (≈ 0.869 µM).
`C=C1CCCC(C)(C)[C@@H]1CC/C(=C/CO)CO` was tested, and the MIC [1] was “inactive”, the MIC [2] was 100 µg/mL (≈ 420 µM) and the MIC [3] was 100 µg/mL (≈ 420 µM). It also gave an IC50 [7, 9] of 118 µM, an IC50 [4, 8] of 79.8 µM and an MIC [5] of 100 µg/mL (≈ 420 µM). For the same compound, the MIC [6] was 25 µg/mL (≈ 105 µM).
With `C=C1CCC[C@@](C)(CO)[C@@H]1CCc1ccoc1` the IC50 [7, 9] was 59.8 µM, the IC50 [4, 8] was 27.8 µM and the MIC [5] was 75 µg/mL (≈ 320 µM).
Compound `NC[C@H]1O[C@H](O[C@H]2[C@H](O)[C@@H](O[C@H]3O[C@H](CO)[C@@H](O)[C@H](N)[C@H]3O)[C@H](N)C[C@@H]2N)[C@H](O)[C@@H](O)[C@@H]1O` [KANAMYCIN] has an MIC [1] of 0.4 µg/mL (≈ 0.826 µM).
With `C=C1CCC[C@@](C)(C(=O)O)[C@@H]1CCc1ccoc1` the MIC [1] was “inactive”, the MIC [2] was “inactive” and the MIC [3] was “inactive”. For the same compound, the IC50 ([7]; l929) was “Not Active”, the IC50 [4, 8] was 141 µM and the MIC [5] was 75 µg/mL (≈ 302 µM). For the same compound, the MIC [6] was 50 µg/mL (≈ 201 µM).
In the case of `CC1=CC[C@H]([C@@](C)(O)[C@@H](O)[C@@H](O)/C=C(\C)C(=O)O)CC1`, the MIC [1] is reported as “inactive”, the MIC [2] is reported as “inactive” and the MIC [3] is reported as “inactive”. For the same compound, the MIC [5] was “inactive” and the MIC [6] was “inactive”.
With `O=C(O)/C=C/c1ccc(O)cc1` [COUMARIC ACID] the MIC [1] was “inactive”, the MIC [2] was “inactive” and the MIC [3] was “inactive”. For the same compound, the IC50 ([7]; l929) was “Not Active”, the IC50 ([4]; kb 3-1) was “Not Active” and the MIC [5] was “inactive”. It also gave an MIC [6] of 50 µg/mL (≈ 305 µM).
`C=C1CCC[C@@](C)(CO)[C@@H]1CC/C(=C/CO)CO` was tested, and the MIC [1] was “inactive”, the MIC [2] was “inactive” and the MIC [3] was “inactive”. For the same compound, the IC50 ([7]; l929) was “Not Active”, the IC50 ([4]; kb 3-1) was “Not Active” and the MIC [5] was “inactive”. For the same compound, the MIC [6] was 50 µg/mL (≈ 197 µM).
For `C/C(=C\c1csc(C)n1)[C@@H]1C[C@@H]2O[C@]2(C)CCC[C@H](C)[C@H](O)[C@@H](C)C(=O)C(C)(C)[C@@H](O)CC(=O)O1` [PATUPILONE], the IC50 [7, 9] was 0.00275 µM and the IC50 [4, 8] was 6.5e-05 µM.

Source: ChEMBL document CHEMBL4316643, “Sesquiterpenes from an Eastern African Medicinal Mushroom Belonging to the Genus Sanghuangporus” (J Nat Prod, 2019)
